According to ChEMBL document CHEMBL1132646, “Synthesis and evaluation of new sulfur-containing L-arginine-derived inhibitors of nitric oxide synthase” (J Med Chem, 1999):

How the values were obtained:
[1] = target: T1, Nitric oxide synthase, inducible (Mus musculus, UniProt P29477); test: Effective concentration against NADPH oxidase activity of iNOS
T1 sequence (P29477 whole entry): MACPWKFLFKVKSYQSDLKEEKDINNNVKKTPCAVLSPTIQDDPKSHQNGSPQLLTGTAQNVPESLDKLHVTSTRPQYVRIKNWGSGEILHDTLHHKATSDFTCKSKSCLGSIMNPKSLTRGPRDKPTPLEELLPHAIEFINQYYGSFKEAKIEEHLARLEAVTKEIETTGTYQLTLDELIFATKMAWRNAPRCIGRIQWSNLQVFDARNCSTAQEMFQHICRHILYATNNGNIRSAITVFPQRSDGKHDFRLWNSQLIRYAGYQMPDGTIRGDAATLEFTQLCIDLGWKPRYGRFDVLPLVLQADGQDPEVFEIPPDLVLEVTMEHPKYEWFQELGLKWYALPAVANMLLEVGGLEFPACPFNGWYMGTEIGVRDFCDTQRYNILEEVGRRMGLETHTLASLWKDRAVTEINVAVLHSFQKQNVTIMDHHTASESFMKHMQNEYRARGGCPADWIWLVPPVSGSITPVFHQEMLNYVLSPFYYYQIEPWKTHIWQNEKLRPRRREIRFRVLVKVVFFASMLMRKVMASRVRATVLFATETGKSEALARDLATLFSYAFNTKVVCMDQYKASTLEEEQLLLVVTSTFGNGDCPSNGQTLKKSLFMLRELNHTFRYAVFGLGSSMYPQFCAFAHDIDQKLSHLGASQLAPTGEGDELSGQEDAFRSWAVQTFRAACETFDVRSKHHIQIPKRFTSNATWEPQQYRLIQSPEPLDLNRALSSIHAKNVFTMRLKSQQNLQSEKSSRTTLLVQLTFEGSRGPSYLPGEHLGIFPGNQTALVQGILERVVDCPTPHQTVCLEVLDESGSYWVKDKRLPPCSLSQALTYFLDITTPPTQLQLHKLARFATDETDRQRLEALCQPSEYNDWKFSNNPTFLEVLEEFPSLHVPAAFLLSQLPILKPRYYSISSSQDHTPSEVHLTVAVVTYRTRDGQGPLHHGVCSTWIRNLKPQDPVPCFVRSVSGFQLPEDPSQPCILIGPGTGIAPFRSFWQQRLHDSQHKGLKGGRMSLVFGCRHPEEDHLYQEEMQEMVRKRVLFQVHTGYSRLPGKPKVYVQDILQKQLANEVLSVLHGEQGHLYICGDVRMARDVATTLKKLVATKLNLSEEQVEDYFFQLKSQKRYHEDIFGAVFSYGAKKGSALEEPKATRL
In short: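 Mouse His6-tagged iNOS (E. coli BL21-DE3 expressed, Ni-NTA purified), 0.5 μM, in 40 mM HEPES pH 7.4 with 0.3 mM DTT, 4 μM each FAD/FMN/H4B, 10 units/mL catalase and SOD, varied analogue concentrations; started with 0.1 mM NADPH. NADPH oxidation rate followed as absorbance drop at 340 nm, 37 °C, triplicate; EC50 for decreased oxidase activity.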

Nitric oxide synthase 3 = target: T2, Nitric oxide synthase 3 (Homo sapiens, UniProt P29474); test: Inhibitory concentration against mammalian endothelial nitric oxide synthase (eNOS)
T2 sequence (P29474 whole entry): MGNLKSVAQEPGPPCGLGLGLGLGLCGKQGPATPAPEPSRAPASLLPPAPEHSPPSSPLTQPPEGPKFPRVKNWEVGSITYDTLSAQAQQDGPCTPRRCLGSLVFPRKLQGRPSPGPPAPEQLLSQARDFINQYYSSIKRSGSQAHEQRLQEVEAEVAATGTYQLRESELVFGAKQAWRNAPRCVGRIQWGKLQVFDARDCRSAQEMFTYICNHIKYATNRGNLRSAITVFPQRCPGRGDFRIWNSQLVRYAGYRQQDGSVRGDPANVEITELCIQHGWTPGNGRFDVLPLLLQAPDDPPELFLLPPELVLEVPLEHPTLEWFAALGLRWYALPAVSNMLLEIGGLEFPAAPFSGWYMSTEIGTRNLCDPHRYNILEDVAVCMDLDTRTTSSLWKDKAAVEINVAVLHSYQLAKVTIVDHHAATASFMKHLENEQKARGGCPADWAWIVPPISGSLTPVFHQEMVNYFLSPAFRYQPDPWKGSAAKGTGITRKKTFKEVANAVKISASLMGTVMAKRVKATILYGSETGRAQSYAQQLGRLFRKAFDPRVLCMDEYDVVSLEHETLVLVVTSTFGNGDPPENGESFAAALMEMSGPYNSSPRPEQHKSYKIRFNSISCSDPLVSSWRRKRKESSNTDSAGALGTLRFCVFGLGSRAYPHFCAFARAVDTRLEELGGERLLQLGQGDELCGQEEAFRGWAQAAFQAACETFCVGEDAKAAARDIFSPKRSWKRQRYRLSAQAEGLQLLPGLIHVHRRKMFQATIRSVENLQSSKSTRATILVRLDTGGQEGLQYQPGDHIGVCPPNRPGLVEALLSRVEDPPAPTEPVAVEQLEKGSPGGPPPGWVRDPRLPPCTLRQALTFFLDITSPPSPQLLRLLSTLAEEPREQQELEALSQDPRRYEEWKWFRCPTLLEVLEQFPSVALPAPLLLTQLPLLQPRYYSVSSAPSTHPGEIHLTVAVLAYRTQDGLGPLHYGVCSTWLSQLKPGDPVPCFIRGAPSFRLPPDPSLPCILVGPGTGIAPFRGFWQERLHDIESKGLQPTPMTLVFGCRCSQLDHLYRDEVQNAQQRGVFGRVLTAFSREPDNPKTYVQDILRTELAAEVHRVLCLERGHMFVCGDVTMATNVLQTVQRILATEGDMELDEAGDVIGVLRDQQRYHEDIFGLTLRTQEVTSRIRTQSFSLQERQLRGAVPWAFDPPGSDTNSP
In short: (§1)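 Citrulline formation: 20 mM HEPES pH 7.4, 50 μM L-arginine with 0.05 μCi [14C]-L-arginine, 4 μM FAD/FMN/H4B, 1 mM DTT, 1 mg/mL BSA, varied inhibitor; nNOS 12.5 nM, eNOS 25 nM (both plus 1 mM CaCl2, 15 μg/mL calmodulin), iNOS 2.5 nM (mouse, His6-tagged). Initiated with NADPH, 10 min room temperature, stopped pH 5.5 EDTA; [14C]-citrulline separated on Dowex cation exchange, scintillation counted; duplicate.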

[2] = target: T1, Nitric oxide synthase, inducible; test: Inhibitory concentration against mouse inducible nitric oxide synthase (iNOS); in short: as §1
Nitric oxide synthase 1 = Nitric oxide synthase 1 (Homo sapiens, UniProt P29475); test: Inhibitory concentration against mammalian Neuronal nitric oxide synthase (nNOS); in short: as §1
Chain of Nitric oxide synthase 1 (P29475 whole entry): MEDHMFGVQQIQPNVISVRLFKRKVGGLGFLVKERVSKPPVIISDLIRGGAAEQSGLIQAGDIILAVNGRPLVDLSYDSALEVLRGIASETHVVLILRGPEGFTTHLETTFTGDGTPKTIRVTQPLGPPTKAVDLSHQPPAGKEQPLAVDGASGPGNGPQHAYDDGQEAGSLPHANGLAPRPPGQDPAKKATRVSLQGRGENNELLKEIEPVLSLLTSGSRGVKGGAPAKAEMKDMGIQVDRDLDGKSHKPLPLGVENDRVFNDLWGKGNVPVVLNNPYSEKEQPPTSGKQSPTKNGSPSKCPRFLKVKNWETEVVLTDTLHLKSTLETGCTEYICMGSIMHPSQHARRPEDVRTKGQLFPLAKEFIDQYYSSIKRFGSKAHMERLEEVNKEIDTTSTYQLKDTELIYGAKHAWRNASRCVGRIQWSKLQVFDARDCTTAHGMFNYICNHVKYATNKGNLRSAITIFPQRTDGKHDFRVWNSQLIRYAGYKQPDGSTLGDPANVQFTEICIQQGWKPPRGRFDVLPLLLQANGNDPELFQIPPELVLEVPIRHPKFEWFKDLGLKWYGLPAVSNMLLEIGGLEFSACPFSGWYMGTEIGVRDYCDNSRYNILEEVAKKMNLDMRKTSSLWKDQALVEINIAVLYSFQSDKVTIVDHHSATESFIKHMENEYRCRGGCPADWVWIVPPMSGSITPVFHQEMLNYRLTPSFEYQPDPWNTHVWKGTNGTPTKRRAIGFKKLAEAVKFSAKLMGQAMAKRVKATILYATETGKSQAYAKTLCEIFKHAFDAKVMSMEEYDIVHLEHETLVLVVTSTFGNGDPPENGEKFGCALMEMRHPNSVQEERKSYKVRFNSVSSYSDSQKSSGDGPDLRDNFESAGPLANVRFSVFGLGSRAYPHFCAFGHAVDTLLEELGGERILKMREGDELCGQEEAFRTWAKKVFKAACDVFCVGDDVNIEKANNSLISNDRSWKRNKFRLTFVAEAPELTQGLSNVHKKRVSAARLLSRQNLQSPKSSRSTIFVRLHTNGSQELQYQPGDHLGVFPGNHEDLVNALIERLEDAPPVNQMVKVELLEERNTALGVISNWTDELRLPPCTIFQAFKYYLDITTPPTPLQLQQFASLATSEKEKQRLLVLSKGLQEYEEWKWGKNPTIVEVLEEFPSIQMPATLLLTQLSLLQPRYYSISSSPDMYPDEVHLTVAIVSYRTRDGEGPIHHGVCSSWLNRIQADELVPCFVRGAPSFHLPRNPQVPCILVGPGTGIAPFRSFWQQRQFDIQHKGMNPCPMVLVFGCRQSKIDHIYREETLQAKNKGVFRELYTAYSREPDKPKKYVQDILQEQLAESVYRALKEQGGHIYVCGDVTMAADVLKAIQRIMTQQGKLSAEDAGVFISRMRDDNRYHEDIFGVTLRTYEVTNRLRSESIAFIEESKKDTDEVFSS

Row | SMILES | EC50 [1] [µM] | IC50 (Nitric oxide synthase 3) [µM] | IC50 [2] [µM] | Ki [2] [µM] | IC50 (Nitric oxide synthase 1) [µM]
1 | CS/C(=N/N)NCCC[C@H](N)C(=O)O | 180 | 752 | 320 | 58 | 327
2 | NNC(=S)NCCC[C@H](N)C(=O)O | 190 | 3060 | 3710 | 202 | 1620
3 | CS/C(=N/O)NCCC[C@H](N)C(=O)O | 6.6 | 19.7 | 13 | 7 | 6.7
